Results from ChEMBL document CHEMBL4616602, “Design and biological evaluation of tetrahydropyridine derivatives as novel human GPR119 agonists” (Bioorg Med Chem Lett, 2020).
Converted amounts (≈) assume the structure as drawn. The source made the active and inactive calls. The rule behind the calls is not given here.

What was measured:
[1] = target: T1, Glucose-dependent insulinotropic receptor (Homo sapiens) (UniProt Q8TDV5); test: Agonist activity at GPR119 (unknown origin) assessed as increase in cAMP level at 10 uM by cAMP HTRF assay relative to oleoylethanolamide; assay type: functional
T1 sequence (whole entry): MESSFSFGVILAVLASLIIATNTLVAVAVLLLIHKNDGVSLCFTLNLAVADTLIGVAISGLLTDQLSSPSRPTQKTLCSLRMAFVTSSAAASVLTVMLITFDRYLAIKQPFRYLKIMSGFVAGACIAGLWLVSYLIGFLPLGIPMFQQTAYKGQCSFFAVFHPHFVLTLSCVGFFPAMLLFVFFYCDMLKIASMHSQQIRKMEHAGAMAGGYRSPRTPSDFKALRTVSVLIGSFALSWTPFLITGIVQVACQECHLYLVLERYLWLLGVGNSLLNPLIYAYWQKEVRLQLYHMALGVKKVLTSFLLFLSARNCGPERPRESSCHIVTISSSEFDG
Summary of the method: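 Cell-based GPR119 agonism at a single 10 μM concentration. Response is expressed as percent of the maximal efficacy of the reference agonist oleoylethanolamide (OEA). Values are means.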

[2] = target: T2, Glucose-dependent insulinotropic receptor (Homo sapiens, UniProt Q8TDV5); test: Agonist activity at GPR119 (unknown origin) assessed as increase in cAMP level by cAMP HTRF assay; assay type: functional
T2 sequence (Q8TDV5 whole entry): T1 sequence (whole entry)
Summary of the method: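 Cell-based GPR119 agonist assay with a top test concentration of 10 μM. EC50 values are reported as means.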

Mus musculus [3] = test: Hypoglycemic activity in C57BL/6 mouse assessed as reduction in blood glucose AUC at 100 mg/kg, po measured after 2 hrs by glucose challenge by OGTT relative to control; assay type: functional; parameters: scale not given: the % may be the effect or the level left
Summary of the method: (§1)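 Normal male C57BL/6J mice received vehicle or compound at 20, 50 or 100 mg/kg, then a glucose challenge of 2 g/kg (10 ml/kg). Blood glucose was followed over 0–120 min and AUC0–120 min calculated. Mean ± SD, n=6, versus vehicle group.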

Mus musculus [4] = test: Hypoglycemic activity in C57BL/6 mouse assessed as reduction in blood glucose AUC at 20 and 50 mg/kg, po measured immediately by glucose challenge by OGTT relative to control; assay type: functional; parameters: scale not given: the % may be the effect or the level left; summary of the method: as §1
Mus musculus [5] = test: Hypoglycemic activity in C57BL/6 mouse assessed as reduction in blood glucose AUC at 20 and 50 mg/kg, po measured after 2 hrs by glucose challenge by OGTT relative to control; assay type: functional; parameters: scale not given: the % may be the effect or the level left; summary of the method: as §1
Mus musculus [6] = test: Hypoglycemic activity in C57BL/6 mouse […] model assessed as reduction in blood glucose AUC at 20 mg/kg, po administered for 28 days and measured after 2 hrs on day 28 by glucose challenge by OGTT relative to control; assay type: functional; parameters: scale not given: the % may be the effect or the level left
Summary of the method: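 Diet-induced obese mice were dosed with 20 mg/kg repeatedly for 28 days. On day 28 an OGTT (2 g/kg glucose) was run with blood glucose tracked over 0–120 min and AUC0–120 min derived. Fasting glucose was also taken at day 28. Mean ± SD, n=6, versus vehicle.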

[7] = Toxicity in C57BL/6 mouse […] model assessed as reduction in food intake at 20 mg/kg, po observed for 4 weeks; assay type: organism-based; conditions: in vivo, 672 h
Summary of the method: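 Diet-induced obese mice were treated at 20 mg/kg for 4 weeks, and average food intake was recorded over the treatment period. Mean ± SD, n=6, compared with vehicle.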

Mus musculus [8] = test: Antidiabetic activity in C57BL/6 mouse […] model assessed as reduction in body weight gain at 20 mg/kg, po administered for 4 weeks and measured on day 28; assay type: functional, organism-based
Summary of the method: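 Diet-induced obese mice were given 20 mg/kg for 4 weeks, with body weight recorded through day 28. Mean ± SD, n=6, versus vehicle group.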

[9] = Solubility of compound; assay type: physicochemical
Summary of the method: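 Aqueous solubility (logS and mg/ml) was calculated in silico, not measured experimentally.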

Structure (SMILES) | Emax [1] [%] | EC50 [2] [nM] | further results
CC(C)(C)OC(=O)N1CC=C(c2nc(COc3ccc(-n4cnnn4)cc3F)cs2)CC1 | 105 | 108 | –
COc1ccc(C(C)=O)cc1OCc1csc(C2=CCN(C(=O)OC(C)(C)C)CC2)n1 | -5.65 | – | –
CCCC(=O)c1ccc(OCc2csc(C3=CCN(C(=O)OC(C)(C)C)CC3)n2)cc1 | 62.5 | – | –
CCc1cnc(N2CC=C(c3nc(COc4ccc(-n5cnnn5)cc4F)cs3)CC2)nc1 | 115 | 8.8 | Activity (Mus musculus [3]): 26.81%; Activity (Mus musculus [4]): 1.2%; Activity (Mus musculus [5]): 14.16%
CC(C)(C)OC(=O)N1CC=C(c2nc(CNc3ccc(Cl)c(I)c3)cs2)CC1 | 5.25 | – | –
CCc1cnc(N2CC=C(c3nc(COc4ccc(-n5cnnn5)cc4)cs3)CC2)nc1 | 110 | 4.9 | Activity (Mus musculus [3]): 35.05%; Activity (Mus musculus [4]): 20.11%; Activity (Mus musculus [5]): 26.77%; Activity (Mus musculus [6]): 34.8%; Activity [7]: Non-Toxic; Activity (Mus musculus [8]): Active; solubility [9]: 56 µg/mL (≈ 125 µM)
CC(C)(C)OC(=O)N1CC=C(c2nc(COc3ccc4c(c3)OCO4)cs2)CC1 | 11.5 | – | –
CCc1cnc(N2CC=C(c3nc(COc4ccc(S(C)(=O)=O)cc4)cs3)CC2)nc1 | 105 | 70.5 | –
CC(C)(C)OC(=O)N1CC=C(c2nc(COc3ccc(OC(F)(F)F)cc3)cs2)CC1 | 7.04 | – | –
CCc1ccc(N2CC=C(c3nc(COc4ccc(S(C)(=O)=O)cc4)cs3)CC2)nc1 | 71.5 | – | –
CC(C)(C)OC(=O)N1CC=C(c2nc(COc3ccc(-n4cnnn4)cc3Cl)cs2)CC1 | 94.4 | 107 | –
COC(=O)c1sccc1NCc1csc(C2=CCN(C(=O)OC(C)(C)C)CC2)n1 | 13 | – | –
CC(C)(C)OC(=O)N1CC=C(c2nc(COc3ccc(Cl)cc3)cs2)CC1 | -7.34 | – | –
CCc1cnc(N2CC=C(c3nc(COc4ccc(-n5cnnn5)cc4Cl)cs3)CC2)nc1 | 109 | 10.2 | Activity (Mus musculus [3]): 12.11%
CC(C)(C)OC(=O)N1CC=C(c2nc(COc3ccc(S(C)(=O)=O)cc3)cs2)CC1 | 78 | 678 | –
CC(C)(C)OC(=O)N1CC=C(c2nc(CNc3ccc(-n4cnnn4)cc3)cs2)CC1 | 35.5 | – | –

Structure (SMILES) | Emax [1] [%] | EC50 [2] [nM] | further results
CCc1cnc(N2CCC(c3nc(COc4ccc(-n5cnnn5)cc4)cs3)CC2)nc1 [MBX-2982] | 113 | 3.9 | Activity (Mus musculus [3]): 29.22%; Activity (Mus musculus [4]): 18.47%; Activity (Mus musculus [5]): 26.72%; Activity (Mus musculus [6]): 23.61%; Activity [7]: Non-Toxic; Activity (Mus musculus [8]): Active; solubility [9]: 37 µg/mL (≈ 82.5 µM)
CC(C)(C)OC(=O)N1CC=C(c2nc(COc3ccc(C4CCCCC4)cc3)cs2)CC1 | 19.7 | – | –
CC(C)(C)OC(=O)N1CC=C(c2nc(CNc3cc(C(F)(F)F)cc(C(F)(F)F)c3)cs2)CC1 | -2.16 | – | –
COc1ccc(NCc2csc(C3=CCN(C(=O)OC(C)(C)C)CC3)n2)c(OC)c1 | -7.44 | – | –
COc1ccc(-n2cnnn2)cc1OCc1csc(C2=CCN(C(=O)OC(C)(C)C)CC2)n1 | 8.4 | – | –
CCc1ccc(N2CC=C(c3nc(COc4ccc(-n5cnnn5)cc4)cs3)CC2)nc1 | 78.5 | – | –
CC(C)(C)OC(=O)N1CC=C(c2nc(COc3ccc(-n4cnnn4)cc3)cs2)CC1 | 95.4 | 113 | –
CCc1ccc(N2CC=C(c3nc(COc4ccc(-n5cnnn5)cc4F)cs3)CC2)nc1 | 89.6 | – | –
COc1ccc(NCc2csc(C3=CCN(C(=O)OC(C)(C)C)CC3)n2)cc1OC | -6.25 | – | –
CCCCCCCC/C=C\CCCCCCCC(=O)NCCO [OLEOYLETHANOLAMIDE] | – | 930 | –
CC(C)(C)OC(=O)N1CC=C(c2nc(CNc3ccc(S(C)(=O)=O)cc3)cs2)CC1 | 26 | – | –
COc1ccc(Br)cc1OCc1csc(C2=CCN(C(=O)OC(C)(C)C)CC2)n1 | -14.2 | – | –
COc1ccc(OCc2csc(C3=CCN(C(=O)OC(C)(C)C)CC3)n2)cc1OC | 10.7 | – | –
CC(C)(C)OC(=O)N1CC=C(c2nc(COc3cccc(-n4cnnn4)c3)cs2)CC1 | -2.17 | – | –
CCc1ccc(N2CC=C(c3nc(COc4ccc(-n5cnnn5)cc4Cl)cs3)CC2)nc1 | 72.7 | – | –
CC(C)(C)OC(=O)N1CC=C(c2nc(COc3ccc(C(C)(C)C)cc3C(C)(C)C)cs2)CC1 | 1.7 | – | –
